Values after ≈ are worked out from the molar mass of the structure shown.

One may read the IC50 as the concentration needed to halve the response being measured. Higher therefore signals a need for much substance.

This assay deals with Plasmodium falciparum. Description: Antimalarial activity against asexual blood stage of Plasmodium falciparum 3D7 after 48 hrs by candle jar method. Format: functional, organism-based. The following applies: 3D7, 48 h. Put shortly:
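Asexual blood-stage parasites grown in B+ human erythrocytes, RPMI-1640 with 10% heat-inactivated pooled compatible serum; exposed to graded compound concentrations in triplicate, 48 h, 37 °C. Percent parasitemia inhibition versus controls from Giemsa-stained thin smears; IC50 from concentration-response curve.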
On to `O=C(/C=C/c1ccc(Cl)cc1)c1ccc(-n2cccn2)cc1`, for which half-maximal inhibition (IC50) was put at 7.76 µg/mL (≈ 25.1 µM).
As for `O=C(/C=C/c1ccc(Cl)cc1)c1ccc(N2CCOCC2)cc1`, the figure is 9.1 µg/mL (≈ 27.8 µM); as for `O=C(/C=C/c1ccc(Cl)cc1)c1ccc(-n2cccc2)cc1`, 2.93 µg/mL (≈ 9.52 µM); as for `COc1ccc(/C=C/C(=O)c2ccc(-n3cccn3)cc2)cc1`, 12.3 µg/mL (≈ 40.5 µM).
The compound `COc1cc(/C=C/C(=O)c2ccc(-n3cccn3)cc2)cc(OC)c1OC` showed an IC50 of 6 µg/mL (≈ 16.5 µM).
As for `O=C(/C=C/c1ccc(Cl)cc1)c1ccc(-n2ccnc2)cc1`, the figure is 8.26 µg/mL (≈ 26.8 µM); as for `O=C(/C=C/c1ccc(Cl)cc1)c1ccc(-n2cncn2)cc1`, 1.52 µg/mL (≈ 4.91 µM); as for `COc1cc(/C=C/C(=O)c2ccc(N3CCCCC3)cc2)cc(OC)c1OC`, 7.16 µg/mL (≈ 18.8 µM).
Then `COc1cc(/C=C/C(=O)c2ccc(-n3cncn3)cc2)cc(OC)c1OC`, with 8.03 µg/mL (≈ 22 µM); and `O=C(/C=C/c1ccc(Cl)cc1)c1ccc(N2CCCC2)cc1`, with 6.01 µg/mL (≈ 19.3 µM); and `COc1ccc(/C=C/C(=O)c2ccc(-n3nnc4ccccc43)cc2)cc1`, with 6.8 µg/mL (≈ 19.1 µM).
As for `O=C(/C=C/c1ccc(Cl)cc1)c1ccc(-n2nnc3ccccc32)cc1`, the figure is 2.5 µg/mL (≈ 6.95 µM).
Compound `O=C(/C=C/c1ccc(Cl)cc1)c1ccc(N2CCCCC2)cc1` displayed an IC50 of 5.15 µg/mL (≈ 15.8 µM).
With `COc1cc(/C=C/C(=O)c2ccc(N3CCOCC3)cc2)cc(OC)c1OC`, the IC50 was found to be 4.6 µg/mL (≈ 12 µM). This IC50 and that of the compound before are within 1.5-fold of each other.

These data come from ChEMBL document CHEMBL1141666, “Synthesis of novel substituted 1,3-diaryl propenone derivatives and their antimalarial activity in vitro” (Eur J Med Chem, 2008).
